This note sets out measurements from article PMC11044220 (ACS Omega, 2024).

A word on the IC50: it is the concentration needed to halve the response being measured.

The test system of test [1] is HepG2 cells. As to the kind of experiment: Cell cycle analysis by flow cytometry. In kind it is cell-based, human. The note with it: for percentage of cells at the G1 phase: IC50 concentration (4.23 μM), control 50.7%. The essentials: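 HepG2 cells were treated for 48 h with 4.23 μM test compound, alongside untreated controls. DNA content was analysed by FACS to give the percentage of cells in G1, S and G2/M. The pre-G1 fraction was scored as the apoptotic (DNA-fragmented) population. Fold changes were expressed relative to the untreated control.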
Background: Flow cytometry measures light scatter and fluorescence of single cells or particles in a stream.

Test [2] concerns HepG2 cells. As to the kind of experiment: Mitochondrial membrane potential. It is filed as cell-based, human. The note with it: HepG2, 48 h, 4.23 μM (IC50 concentration). The method, boiled down:
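Whole HepG2 cells were incubated with 4.23 μM test compound for 48 h, then labelled with a green fluorescent mitochondrial dye. The percentage of cells with depolarised mitochondrial membranes was measured and expressed as fold relative to untreated HepG2 cells.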

In the next test the test system is Bax. Nature of the test: qRT-PCR for apoptotic markers: Bax. In kind it is cell-based. A general note: Real-time PCR tracks product formation cycle by cycle.
The test system of test [3] is HepG2 cells. As to the kind of experiment: Annexin V-FITC/PI dual staining apoptosis assay. It is filed as cell-based, human.
A further test concerns the target EGFR-TK (Homo sapiens, UniProt P00533). Nature of the test: EGFR-TK enzyme assay. It is filed as biochemical.
Another test concerns Bcl2. Nature of the test: qRT-PCR for apoptotic markers: Bcl2. It is filed as cell-based.
A further test concerns p53. As to the kind of experiment: qRT-PCR for apoptotic markers: p53. It is filed as cell-based.
The test system of test [4] is HepG2 liver cancer cell line. To be noted: read-out: IC50 (μM) HepG2, MTT assay, mean of three independent replicates ± SE. (In general: Tetrazolium dyes change colour on reduction, which living cells bring about.)

Sequence of EGFR-TK (P00533 25-1210): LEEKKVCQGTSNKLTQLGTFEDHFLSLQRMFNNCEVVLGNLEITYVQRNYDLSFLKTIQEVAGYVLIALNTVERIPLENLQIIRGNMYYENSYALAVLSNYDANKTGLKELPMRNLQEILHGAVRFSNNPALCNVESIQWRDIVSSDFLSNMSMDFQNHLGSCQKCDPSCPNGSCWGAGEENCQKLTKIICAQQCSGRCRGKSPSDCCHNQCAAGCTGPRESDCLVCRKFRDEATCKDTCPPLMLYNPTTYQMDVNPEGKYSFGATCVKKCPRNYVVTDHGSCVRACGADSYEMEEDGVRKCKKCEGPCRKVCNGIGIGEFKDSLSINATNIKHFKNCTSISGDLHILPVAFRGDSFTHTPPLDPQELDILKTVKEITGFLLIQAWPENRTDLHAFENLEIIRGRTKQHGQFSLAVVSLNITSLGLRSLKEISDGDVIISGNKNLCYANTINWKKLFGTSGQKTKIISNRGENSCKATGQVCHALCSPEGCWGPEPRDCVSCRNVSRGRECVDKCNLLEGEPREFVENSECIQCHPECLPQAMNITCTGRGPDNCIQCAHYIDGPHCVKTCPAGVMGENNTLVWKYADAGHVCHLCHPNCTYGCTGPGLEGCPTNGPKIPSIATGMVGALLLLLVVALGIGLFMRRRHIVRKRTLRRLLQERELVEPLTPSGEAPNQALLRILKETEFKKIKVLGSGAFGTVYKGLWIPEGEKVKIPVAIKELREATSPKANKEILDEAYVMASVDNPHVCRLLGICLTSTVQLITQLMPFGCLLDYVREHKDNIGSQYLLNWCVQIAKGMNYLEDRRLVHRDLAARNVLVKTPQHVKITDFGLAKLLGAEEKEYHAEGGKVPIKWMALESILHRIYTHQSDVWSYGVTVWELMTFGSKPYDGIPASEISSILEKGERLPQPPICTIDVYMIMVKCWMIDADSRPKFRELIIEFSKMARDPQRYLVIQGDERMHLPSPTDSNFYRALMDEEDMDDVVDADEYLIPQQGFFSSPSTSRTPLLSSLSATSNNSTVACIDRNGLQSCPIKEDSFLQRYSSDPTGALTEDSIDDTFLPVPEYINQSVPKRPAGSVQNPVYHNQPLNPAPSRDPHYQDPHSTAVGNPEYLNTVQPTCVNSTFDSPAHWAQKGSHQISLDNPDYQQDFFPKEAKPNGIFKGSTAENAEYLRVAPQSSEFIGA

Regarding `O=C(NN=C(c1ccccc1)c1ccccc1)/C(=C/c1ccc(F)cc1)NC(=O)c1ccccc1` [compound 5, (Z)-N-(3-(2-(Diphenylmethylene)hydrazinyl)-1-(4-fluorophenyl)-3-oxoprop-1-en-2-yl)benzamide], in the test with HepG2 cells [1] (HepG2, 48 h), the “percentage of cells at the G1 phase” value came out at 64.2%.

Turning to `O=C1/C(=C/c2ccc(F)cc2)N=C(c2ccccc2)N1c1ccc(S(=O)(=O)Nc2ncccn2)cc1` [compound 6, (Z)-4-(4-(4-Fluorobenzylidene)-5-oxo-2-phenyl-4,5-dihydro-1H-imidazol-1-yl)-N-(pyrimidin-2-yl)benzenesulfonamide], the “decrease of MMP level, fold compared with untreated control HepG2” value in the test with HepG2 cells [2] was 2.84 fold. In addition, in the test on Bax, the “Bax level, fold change compared with no treatment control” value is given as 3.7 fold. In the test with HepG2 cells [3] (HepG2, 48 h, IC50 concentration (4.23 μM), control 2.5%), the “total apoptotic cells (early and late apoptosis and necrosis)” value was found to be 55.5%. Moreover, in the test on HepG2 cells [3] (HepG2, IC50 concentration, control 0.7%), the “ratio of both early and late apoptosis” value worked out at 44.8%. Half-maximal inhibition against EGFR-TK (IC50) required 0.13 µM. Moreover, the “percentage of cells at the G1 phase” value with HepG2 cells [1] (HepG2, 48 h) was found to be 64.2%. In addition, the “cells at the pre-G1 phase” value in the test on HepG2 cells [1] (HepG2, 48 h, IC50 concentration, control 2.5%) was 55.5%. The “cell cycle arrest at the G1 phase, fold compared to untreated HepG2 control” value in the test with HepG2 cells [1] (HepG2, IC50 concentration) is reported as 1.28 fold. For the same compound, the “Bcl2 level, fold change” value in the test with Bcl2 is given as 0.38 fold. For the same compound, the “p53 level, fold change compared with no treatment control” value with p53 is reported as 4.7 fold.

For `O=C1NN(c2ccccc2)C(c2ccccc2)=N/C1=C\c1ccc(F)cc1` [compound 7, (Z)-5-(4-Fluorobenzylidene)-2,3-diphenyl-1,2-dihydro-1,2,4-triazin-6(5H)-one], the IC50 in test [4] stood at 5.89 ± 0.19 µM.
